Source: ChEMBL document CHEMBL4219101, “Discovery of 18β-glycyrrhetinic acid conjugated aminobenzothiazole derivatives as Hsp90-Cdc37 interaction disruptors that inhibit cell migration and reverse drug resistance” (Bioorg Med Chem, 2018)
Calls of active or inactive are those of the source. No cut-off for these calls is given here.

Columns and labels:
A549 [1] = test: Induction of apoptosis in human A549 cells assessed as late apoptotic cells at 10 uM after 24 hrs by Annexin-V FITC/propidium iodide staining based flow cytometry (reference value: 0.030%)
[2] = Inhibition of HSP90/Cdc37 interaction in human doxorubicin-resistant NCI-H460 cells assessed as reduction in cell proliferation after 48 hrs by MTT assay; conditions: NCI-H460, 48 h
How it was run: (§1)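 Cells in log phase seeded at about 1.0 × 10^5 cells/mL in 96-well plates, left 12 h at 37 °C, 5% CO2. Compounds dissolved in DMSO, added at 2.5, 5, 10, 20 and 50 µM, 48 h exposure. Absorbance read at 570/630 nm dual wavelength. Survival expressed relative to negative control. IC50 by Bliss method (n = 5), tests done in triplicate.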

A549 [3] = test: Induction of apoptosis in human A549 cells assessed as upregulation of Bax protein expression after 24 hrs by Western blot analysis; assay type: functional, cell-based
How it was run: (§2)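 A549 cells exposed to 5 and 10 µM for 24 h. Lysates cleared at 20000g, protein quantified by BCA and equal amounts run on 12% SDS-PAGE, then transferred to PVDF. Blocked in 5% skim milk in TBST. Probed overnight at 4 °C with antibodies to Bcl-2, Bax, caspase-9, caspase-3 and β-actin (loading reference). Chemiluminescent detection. Three independent experiments.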

[4] = target: T1, Heat shock protein HSP90 (Homo sapiens) (UniProt P07900+P08238); test: Inhibition of HSP90 in human A549 cells assessed as downregulation of phosphorylated akt expression after 24 hrs by Western blot analysis; assay type: cell-based
How it was run: (§3)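 A549 cells exposed for 24 h, with geldanamycin as comparator. Whole-cell lysates separated by SDS-PAGE and immunoblotted for the named proteins. β-actin used as reference.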

A549 [5] = test: Cell cycle arrest in human A549 cells assessed as accumulation at G2 phase at 5 uM after 48 hrs by propidium iodide staining-based flow cytometry (reference value: 10.22%); assay type: functional
A549 [6] = test: Inhibition of Hsp90/Cdc37 interaction in human A549 cells assessed as downregulation of Cdc37 in immunoprecipitated HSP90 complex at 5 to 10 uM after 24 hrs by Western blot analysis; assay type: cell-based
How it was run: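 A549 cells exposed to 5 and 10 µM for 24 h, geldanamycin 10 µM as comparator. Lysis in 20 mM Tris-HCl pH 7.4, 25 mM NaCl, 2 mM DTT, 20 mM Na2MoO4, 0.1% NP-40 and protease inhibitors. 500 µg protein immunoprecipitated overnight at 4 °C with anti-Hsp90 antibody, captured on protein G agarose, washed five times and boiled. Cdc37 and Hsp90 detected by Western blot, with input also blotted.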

A549 [7] = test: Cell cycle arrest in human A549 cells assessed as accumulation at S phase after 48 hrs by propidium iodide staining-based flow cytometry; assay type: functional
HCT-116 = test: Antiproliferative activity against human HCT116 cells after 48 hrs by MTT assay; assay type: functional, cell-based; conditions: HCT-116, 48 h
How it was run: as §1

A549 [8] = test: Induction of apoptosis in human A549 cells assessed as downregulation of Bcl2 protein expression after 24 hrs by Western blot analysis; assay type: functional, cell-based
How it was run: as §2

A549 [9] = test: Induction of apoptosis in human A549 cells assessed as necrotic cells at 5 uM after 24 hrs by Annexin-V FITC/propidium iodide staining based flow cytometry (reference value: 2.32%)
A549 [10] = test: Induction of apoptosis in human A549 cells assessed as intracellular ROS levels at 10 uM after 24 hrs by FITC-DCF-DA-fluorescence based flow cytometry (reference value: 0.832%); assay type: functional
How it was run: (§4)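 A549 cells exposed to 5 and 10 µM for 24 h, untreated cells as control. Collected, washed with ice-cold PBS and loaded with DCFH-DA in cell-free medium for 20 min at 37 °C in the dark, then washed. Fluorescence measured by flow cytometry at 485 nm excitation and 538 nm emission. Mean ± S.D. of three independent experiments.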

A549 [11] = test: Cell cycle arrest in human A549 cells assessed as accumulation at G1 phase at 10 uM after 48 hrs by propidium iodide staining-based flow cytometry (reference value: 70.16%); assay type: functional
A549 [12] = test: Induction of apoptosis in human A549 cells after 24 hrs by Annexin-V FITC/propidium iodide staining based flow cytometry
A549 [13] = test: Induction of apoptosis in human A549 cells assessed as early apoptotic cells at 10 uM after 24 hrs by Annexin-V FITC/propidium iodide staining based flow cytometry (reference value: 0.080%)
A549 [14] = test: Induction of apoptosis in human A549 cells assessed as upregulation of cleaved caspase-3 protein expression after 24 hrs by Western blot analysis; assay type: functional, cell-based
How it was run: as §2

[15] = target: Heat shock protein HSP 90-alpha/Hsp90 co-chaperone Cdc37 (Homo sapiens) (UniProt P07900+Q16543); test: Inhibition of HSP90alpha/Cdc37 interaction in human A549 cells assessed as upregulation of HSP90alpha expression at 5 to 10 uM after 24 hrs by Western blot analysis; assay type: cell-based
How it was run: as §3

A549 [16] = test: Induction of apoptosis in human A549 cells assessed as early apoptotic cells at 5 uM after 24 hrs by Annexin-V FITC/propidium iodide staining based flow cytometry (reference value: 0.080%)
HepG2 = test: Antiproliferative activity against human HepG2 cells after 48 hrs by MTT assay; assay type: functional, cell-based; conditions: HepG2, 48 h
How it was run: as §1

A549 [17] = test: Induction of apoptosis in human A549 cells assessed as upregulation of cleaved caspase-9 protein expression after 24 hrs by Western blot analysis; assay type: functional, cell-based
How it was run: as §2

[18] = target: T1, Heat shock protein HSP90 (Homo sapiens); test: Inhibition of HSP90 in human A549 cells assessed as downregulation of CDK4 expression after 24 hrs by Western blot analysis; assay type: cell-based
How it was run: as §3

A549 [19] = test: Induction of apoptosis in human A549 cells assessed as late apoptotic cells at 5 uM after 24 hrs by Annexin-V FITC/propidium iodide staining based flow cytometry (reference value: 0.030%)
A549 [20] = test: Induction of apoptosis in human A549 cells assessed as intracellular ROS levels at 5 uM after 24 hrs by FITC-DCF-DA-fluorescence based flow cytometry (reference value: 0.832%); assay type: functional
How it was run: as §4

A549 [21] = test: Antiproliferative activity against human A549 cells after 48 hrs by MTT assay; assay type: functional, cell-based; conditions: A549, 48 h
How it was run: as §1

[22] = target: Heat shock protein HSP 90-beta/Hsp90 co-chaperone Cdc37 (Homo sapiens) (UniProt P08238+Q16543); test: Inhibition of HSP90beta/Cdc37 interaction in human A549 cells assessed as upregulation of HSP90beta expression at 5 to 10 uM after 24 hrs by Western blot analysis; assay type: cell-based
How it was run: as §3

A549 [23] = test: Cell cycle arrest in human A549 cells assessed as accumulation at G2 phase at 10 uM after 48 hrs by propidium iodide staining-based flow cytometry (reference value: 10.22%); assay type: functional
A549 [24] = test: Cell cycle arrest in human A549 cells assessed as accumulation at G1 phase at 5 uM after 48 hrs by propidium iodide staining-based flow cytometry (reference value: 70.16%); assay type: functional

Chain of Heat shock protein HSP 90-alpha/Hsp90 co-chaperone Cdc37 (Homo sapiens) (Q16543 whole entry, looked up, other chains not shown): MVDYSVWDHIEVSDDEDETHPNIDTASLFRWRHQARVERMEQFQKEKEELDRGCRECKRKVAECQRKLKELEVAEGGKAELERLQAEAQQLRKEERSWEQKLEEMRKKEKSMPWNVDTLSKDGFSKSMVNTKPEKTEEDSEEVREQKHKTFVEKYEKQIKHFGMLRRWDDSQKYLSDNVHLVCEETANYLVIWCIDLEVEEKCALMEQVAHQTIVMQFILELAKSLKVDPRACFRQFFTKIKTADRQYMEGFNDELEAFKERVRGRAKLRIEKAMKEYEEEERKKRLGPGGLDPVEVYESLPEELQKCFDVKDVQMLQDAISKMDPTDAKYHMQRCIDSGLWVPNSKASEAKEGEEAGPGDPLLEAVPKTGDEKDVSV

With `CCOC(=O)[C@@]1(C)CC[C@]2(C)CC[C@]3(C)C(=CC(=O)[C@@H]4[C@@]5(C)CC[C@H](OC(=O)CCC(=O)Nc6nc7ccc(F)cc7s6)C(C)(C)[C@@H]5CC[C@]43C)[C@@H]2C1` the Activity (A549 [1]) was 6.07%, the IC50 [2] was 10.1 µM and the Activity (A549 [3]) was “Dose-dependent effect”. The inhibition [4] was “Dose-dependent effect”, the Activity (A549 [5]) was 12.98% and the inhibition (A549 [6]) was “Active”. The Activity (A549 [7]) was “Dose-dependent effect”, the IC50 (HCT-116) was 7.97 µM and the Activity (A549 [8]) was “Dose-dependent effect”. The Activity (A549 [9]) was 2.18%, the Activity (A549 [10]) was 67.5% and the Activity (A549 [11]) was 47.14%. The Activity (A549 [12]) was “Dose-dependent effect”, the Activity (A549 [13]) was 14% and the Activity (A549 [14]) was “Dose-dependent effect”. For the same compound, the inhibition [15] was “Active”, the Activity (A549 [16]) was 8.45% and the IC50 (HepG2) was 10.6 µM. For the same compound, the Activity (A549 [17]) was “Dose-dependent effect”, the inhibition [18] was “Dose-dependent effect” and the Activity (A549 [19]) was 3.84%. The Activity (A549 [20]) was 13.6%, the IC50 (A549 [21]) was 4.04 µM and the inhibition [22] was “Active”. It also gave an Activity (A549 [23]) of 12.51% and an Activity (A549 [24]) of 52.92%.
